From PubChem BioAssay AID588678 (Southern Research Specialized Biocontainment Screening …, 2011)
Calls of active or inactive are those of the source.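 How the source made its calls: active means inhibition of 30% or more at any tested concentration; inactive means the rest.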

Biological target: M18 aspartyl aminopeptidase (Plasmodium falciparum 3D7)
Assay: inhibition of P. falciparum M18 aspartyl aminopeptidase – biochemical, QFRET fluorogenic substrate, dose response (AID 588678)
Conditions: recombinant PFM18AAP, H-Glu-NHMec fluorogenic substrate cleavage
In short: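 Technique: NHMec fluorescence at 370 nm excitation, 460 nm emission; Assay system: recombinant PFM18AAP enzyme; Replication: triplicate; Compound: 10-point twofold compound dilution series; Evaluation: % inhibition and fitted IC50; Incubation: enzyme reaction with compounds, 90 min at room temperature; Medium: Tris-HCl pH 7.5 with CoCl2 and 2% DMSO.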

SMILES	IC50 [µM]
O=c1cc(CN2CCN(Cc3ccccc3)CC2)c2ccc(O)c(O)c2o1	49.1
O=C1OCCN1CCc1nc(-c2ccc(O)c(O)c2)cs1	8.07
Cc1ccc(-c2nc(-c3ccc(O)c(O)c3)cs2)cc1	9.45
Oc1ccc(CCCNc2c3ccccc3nc3ccccc23)cc1O	27.9
CN(CCc1ccc(O)c(O)c1)c1ccncc1	8.38
COc1ccc2c(c1)C(=O)C(N)CC2 (stereo not drawn)	74.5
Cc1nc(NCCc2ccc(O)c(O)c2)c2c3c(sc2n1)CCC3	13.9
Oc1ccc(-c2csc(Cc3cc4ccccc4[nH]3)n2)cc1O	12.6
O=S1(=O)c2ccccc2-c2cc(-c3nc(-c4ccc(O)c(O)c4)[nH]c3-c3ccccc3)ccc21	16.9

Results, then the molecule that gave them:

IC50 [µM]	SMILES
10.5	Oc1ccc(CCNC(c2ccccc2)c2ccccc2)cc1O
5.4	Oc1ccc(CCNc2cccc3ccccc23)cc1O
9.57	CCOc1cccc(-c2nc(-c3ccc(O)c(O)c3)cs2)c1
19.5	CCC(C)c1ccc(N)c(O)c1 (stereo not drawn)
4.85	CN(CCc1ccc(O)c(O)c1)c1ccnc2ccccc12
17	Cc1c(-c2ccccc2)[nH]c(-c2ccc(O)c(O)c2)[n+]1O
51.4	Nc1cc(C(=O)c2ccccc2)ccc1O
11.6	Oc1ccc(CCNc2ccc3ccccc3c2)cc1O
22.3	Oc1ccc(CCN2CCc3ccccc3C2)cc1O
10.2	Oc1ccc(CCNc2c3c(nc4ccccc24)CCCC3)cc1O
11.4	Oc1ccc(CCNc2cncc3ccccc23)cc1O
44.2	O=c1ccc2cc(O)c(O)cc2o1
13.1	CC(C)(C)C(=O)OCc1nc(-c2ccc(O)c(O)c2)cs1
26.6	Oc1ccc(CCNC2CCN(Cc3ccccc3)CC2)cc1O

Same assay, conditions: recombinant PFM18AAP, H-Glu-NHMec fluorogenic substrate cleavage; at 50 µM (top of the series)

inhibition	SMILES
inactive	O=C(O)CCCNc1c2ccccc2nc2ccccc12
inactive	O=C(O)CCCCNc1c2ccccc2nc2ccccc12
inactive	O=C1c2ccc3c4c(ccc(c24)C(=O)N1O)CC3

Same assay, conditions: recombinant PFM18AAP, H-Glu-NHMec fluorogenic substrate cleavage; at 100 µM (top of the series)

SMILES	inhibition
Cc1c(O)c(=O)ccn1CCNc1c2ccccc2nc2ccccc12	inactive
COc1ccc(CCN2CCc3ccccc3C2)cc1OC	inactive
COc1ccc(CCN(C)c2ccncc2)cc1OC	inactive
COc1ccc(CCN(C)c2c3ccccc3nc3ccccc23)cc1OC	inactive
COc1ccc(CCNc2c3c(nc4ccccc24)CCCC3)cc1OC	inactive
O=c1cc(CO)oc(CN2CCCCC2)c1O	inactive
COc1ccc(CCNc2c3ccccc3nc3ccccc23)cc1OC	inactive
COc1ccc(-c2csc(-c3ccccc3)n2)cc1OC	inactive
COc1ccc(CCNc2ccncc2)cc1OC	inactive
COc1ccc(-c2csc(-c3ccccc3OC)n2)cc1OC	inactive
COc1ccc(CCNC2CCN(C)CC2)cc1OC	inactive
COc1ccc(CCNc2ccc3ccccc3c2)cc1OC	inactive
O=C(c1ccco1)N1CCN(Cc2cc(=O)c(O)co2)CC1	inactive
Cc1c(OCc2ccccc2)c(=O)ccn1CCNc1c2ccccc2nc2ccccc12	inactive
COc1ccc(CCN2CCN(C)CC2)cc1OC	inactive
COc1ccc(CCCNc2c3ccccc3nc3ccccc23)cc1OC	inactive
COc1ccc(CCNc2c3ccccc3nc3ccccc23)cc1	inactive
COc1ccc(-c2nc(-c3ccccc3)c(-c3ccccc3)[nH]2)cc1OC	inactive
COc1ccc(CCN(C)c2ccnc3ccccc23)cc1OC	inactive
O=C(c1ccco1)N1CCN(Cc2cc(=O)c(O)c[nH]2)CC1	inactive
NCc1cc2c3c(c(=O)oc2c(O)c1O)CCC3	inactive
COc1cccc(-c2nc(-c3ccc(OC)c(OC)c3)cs2)c1	inactive
O=c1ccn(CCNc2c3ccccc3nc3ccccc23)cc1OCc1ccccc1	inactive
COc1cccc(CCNc2c3ccccc3nc3ccccc23)c1	inactive
COc1ccc(CNc2c3ccccc3nc3ccccc23)cc1OC	inactive
COc1ccc(CCN(C)CCc2ccccc2)cc1OC	inactive
Oc1ccc(CCNc2c3ccccc3nc3ccccc23)cc1	inactive
COc1ccc(CCNC2CCN(Cc3ccccc3)CC2)cc1OC	inactive

Now from value to molecule:

inhibition	SMILES
inactive	Oc1ccc(CNc2c3ccccc3nc3ccccc23)cc1O
inactive	COc1ccc(CCNc2cccc3ccccc23)cc1OC
inactive	CCC(C)C(=O)Nc1ccccc1N (stereo not drawn)
inactive	COc1ccc(CC(=O)O)cc1OC
inactive	COc1ccc(CCNc2ccnc3ccccc23)cc1OC
inactive	COc1ccc(CCC(=O)O)cc1OC
inactive	NCCNc1c2ccccc2nc2ccccc12
inactive	CCC(C)C(=O)Nc1ccccc1O (stereo not drawn)
inactive	COc1ccc(CCNc2cncc3ccccc23)cc1OC
